Data set [1] deals with MMTV-Neu tumors. Nature of the data set: Short-term tumor volume response, MMTV-Neu GEMM. As to conditions: MMTV-Neu model; for Tumor response (change in tumor volume), in words: 21-day treatment. It is filed as in vivo, mice (FVB/n). In a few lines:
(§1)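 FVB/n transgenic mice bred in-house, enrolled at spontaneous mammary tumor onset (~0.5 cm), randomized to treatment or untreated control groups. Injectable agents given i.p. once weekly, three doses over 21 days; oral agents milled into chow, given continuously; combinations at single-agent doses. Caliper and/or ultrasound measurements; volume = (width)² × length/2; response = percent volume change at day 21.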

The subject of a further data set is T11/TP53−/− tumors. Briefly: Short-term tumor volume response, T11/TP53-/- OST. The data set is classed as in vivo, mice (BALB/c). As to conditions: T11/TP53−/− model, 14-day treatment.
Another data set concerns C3(1)-T-antigen tumors. Briefly: Short-term tumor volume response, C3. The data set is classed as in vivo, mice (FVB/n). To be noted: C3(1)-T-antigen model; for Tumor response (change in tumor volume), in words: 21-day treatment. In a few lines: as §1
For data set [2], the system named is MMTV-Neu tumors. Nature of the data set: Overall survival of tumor-bearing mice, MMTV-Neu. As to conditions: MMTV-Neu model, single agent. It is filed as in vivo, mice (FVB/n).
Data set [3] in a line: Paclitaxel pharmacokinetics in plasma and tumor. It is filed as in vivo, transgenic FVB/n mice bearing the MMTV-Neu transgene.

Entries after “also recorded” stand apart in the source; their conditions may differ.

In the case of `N.N.O=C([O-])C1(C(=O)[O-])CCC1.[Pt+2]` [carboplatin, Carboplatin], the “Tumor response (change in tumor volume), in words” value in the data set with MMTV-Neu tumors [1], in the data set with T11/TP53−/− tumors and with C3(1)-T-antigen tumors was “modest but significant responses” in each case.
`C#Cc1cccc(Nc2ncnc3cc(OCCOC)c(OCCOC)cc23)c1` [erlotinib]: the “Tumor response (change in tumor volume), in words” value in the data set with MMTV-Neu tumors [1] is on record as “highly effective”. For the same compound, in the data set on MMTV-Neu tumors [2], the “Extension of lifespan, in words” value is given as “to some extent”. Moreover, the “Subset of treated mice showing potent activity” value in the data set with C3(1)-T-antigen tumors was about 40%.
As to `CS(=O)(=O)CCNCc1ccc(-c2ccc3ncnc(Nc4ccc(OCc5cccc(F)c5)c(Cl)c4)c3c2)o1` [lapatinib], the “Tumor response (change in tumor volume), in words” value with MMTV-Neu tumors [1] is on record as “exceptional efficacy; also recorded: highly effective; also recorded: complete tumor regression”; with T11/TP53−/− tumors, “neither erlotinib nor lapatinib were effective”; with C3(1)-T-antigen tumors, “ineffective”. In the data set on MMTV-Neu tumors [1] (all tumors), this compound registered a Tumor regression of about 100%. For the same compound, the “Extension of lifespan, in words” value in the data set on MMTV-Neu tumors [2] was “greatly extended lifespan”. This compound gave a Median survival in the data set with MMTV-Neu tumors [2] (untreated median 29 days) of 154 days.
For the compound `CC(=O)O[C@H]1C(=O)[C@@]2(C)[C@H]([C@H](OC(=O)c3ccccc3)[C@]3(O)C[C@H](OC(=O)[C@H](O)[C@@H](NC(=O)c4ccccc4)c4ccccc4)C(C)=C1C3(C)C)[C@]1(OC(C)=O)CO[C@@H]1C[C@@H]2O` [paclitaxel], the “Tumor response (change in tumor volume), in words” value with MMTV-Neu tumors [1], in the data set with T11/TP53−/− tumors and with C3(1)-T-antigen tumors was “no response” in each case. In addition, in data set [3] (FVB/n (MMTV-Neu transgenic), mouse, plasma, ip, 10 mg/kg), the AUC(0-inf) was determined as 6300 ng·h/mL. Also, the “AUC0-∞ in tumor” value in data set [3] (single IP dose 10 mg/kg, MMTV-Neu mice, tumor) came out at 42.4 µg·h/g.

(Values after paper PMC3778918 (Clinical cancer research : an official journal of the …, 2013).)
